In the library only some 3.5% were active in any assay of this set; here they are far more common.
Wnt act: Wnt/beta-catenin pathway activation. Wnt/beta-catenin reporter cell assay, activator, plate reader. activation, % at 9.35 µM. 300,000 compounds, 1.2% hits. AID 743398; in the data active = activation above about 30%, passing the limit was not always enough; inconclusive = no clear call, values can overlap the other calls;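 also: 0% = neutral control wells and 100% = positive control wells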
MITF act: activators of MITF-driven TRPM1 promoter activity in SK-MEL-5 cells; SK-MEL-5 TRPM1-promoter luciferase, 24 h; % of positive control, neutral wells = 0; activation, % at 12.5 µM; 300,000 compounds, 0.75% hits;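 active = mean activation of at least 80% with every replicate also reaching 80%; inconclusive = mean reaches 80% but some replicate falls short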;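 also: 0% = neutral control wells and 100% = parthenolide positive control wells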
Cneo AK release: Cryptococcus neoformans lysis via adenylate kinase release; 360,000 compounds, 0.2% hits; C. neoformans lysis, adenylate kinase release luminescence, 4 h; normalised: neutral wells 0, clomiphene wells 100; AID 651654; lysis activity, % at 15 µM;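 active = mean lysis activity across replicates of at least 80%, whatever share of replicates individually reach that level; inactive = mean lysis activity below 80%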
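read-out = cell lysis signal | test system = log-phase Cryptococcus neoformans yeast cells | input = cells at 5 × 10^6 per mL | medium = fresh YPD growth medium | signal = luminescent adenylate kinase detection reagent | timing = 4 h at 37 °C static, read 1 h later | dosing = single dose | controls = Clomiphene as positive lysis control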
ERAP1 inh: blocks human ERAP1 aminopeptidase activity | AID 652197 | inhibition, % at 10.7 µM | Q9NZ08 | 340,000 compounds, 0.15% hits | recombinant ERAP1, Leu-AMC fluorescence, 60 min;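 active = mean replicate inhibition of at least 30%, or all replicates individually reaching that 30% level; inactive = mean below 30% and not every replicate reaching it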;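 also: 0% = neutral control wells and 100% = L-leucinethiol positive control wells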
Target sequence (Q9NZ08 whole entry, looked up): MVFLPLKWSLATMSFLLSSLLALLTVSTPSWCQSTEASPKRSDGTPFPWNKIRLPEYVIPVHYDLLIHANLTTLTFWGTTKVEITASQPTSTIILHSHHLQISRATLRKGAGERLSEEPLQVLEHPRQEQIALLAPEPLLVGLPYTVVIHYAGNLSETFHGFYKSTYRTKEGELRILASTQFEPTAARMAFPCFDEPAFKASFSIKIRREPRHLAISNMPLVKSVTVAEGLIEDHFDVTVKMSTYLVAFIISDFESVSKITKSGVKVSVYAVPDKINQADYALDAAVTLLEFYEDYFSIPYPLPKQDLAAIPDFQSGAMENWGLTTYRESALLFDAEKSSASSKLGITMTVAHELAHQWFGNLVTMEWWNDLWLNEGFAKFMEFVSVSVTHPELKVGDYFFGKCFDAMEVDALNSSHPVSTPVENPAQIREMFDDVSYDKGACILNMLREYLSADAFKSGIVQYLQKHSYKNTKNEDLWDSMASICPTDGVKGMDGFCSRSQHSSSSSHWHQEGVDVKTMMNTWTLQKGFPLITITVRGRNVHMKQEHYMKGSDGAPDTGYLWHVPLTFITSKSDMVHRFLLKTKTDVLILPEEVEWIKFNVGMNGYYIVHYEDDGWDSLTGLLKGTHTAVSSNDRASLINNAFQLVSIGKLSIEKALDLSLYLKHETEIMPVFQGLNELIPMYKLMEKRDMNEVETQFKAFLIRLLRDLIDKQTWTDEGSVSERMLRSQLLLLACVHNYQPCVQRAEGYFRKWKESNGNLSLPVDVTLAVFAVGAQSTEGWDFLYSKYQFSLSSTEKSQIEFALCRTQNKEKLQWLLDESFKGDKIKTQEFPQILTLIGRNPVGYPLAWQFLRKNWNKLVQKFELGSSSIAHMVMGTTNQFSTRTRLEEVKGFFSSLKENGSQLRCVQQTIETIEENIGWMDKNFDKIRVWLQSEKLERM
HIV Env fusion: inhibitors of HIV Env-mediated cell fusion. HeLa-JRFL Env/CEM21 cell fusion, luciferase. inhibition, % at 12.3 µM. 360,000 compounds, 1.1% hits. AID 651610;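 active = mean replicate inhibition score of at least 50 and every replicate individually at or above 50; inconclusive = only one of the two criteria met; inactive = mean below 50 and not all replicates reaching 50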;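 also: 0% = plate neutral controls and 100% = maraviroc near 300 nM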
esBAF inh: SWI/SNF esBAF complex inhibition | 350,000 compounds, 2% hits | AID 602393 | reporter increase, % at 12.5 µM | mouse ES cells, Bmi1-luciferase knock-in reporter, 24 h; 100% = twice the neutral-well signal; in the data active = activation above about 40%; inconclusive = no clear call, values can overlap the other calls;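 also: 0% = median of the plate's neutral control wells and 100% = double that signal; a rise in the Bmi1 reporter signal indicates esBAF inhibition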
Numbers without * were called inactive; ? = inconclusive; nt = no result shown; [ ] = remark or other dose.

SMILES	Wnt act	MITF act	Cneo AK release	ERAP1 inh	HIV Env fusion	esBAF inh
COc1ccc(N/N=C(\C#N)C(=N)N2CCCCC2)cc1	22.5	56.7	nt	nt	9.6	65.1*
Cn1c(=O)oc2cc(S(=O)(=O)Nc3ccc4c(c3)OCO4)ccc21	2.1	-3.1	0.6	nt	19.7	45.3*
C[C@H]1CN([C@@H](C)CO)S(=O)(=O)c2ccc(C#Cc3ccncc3)cc2O[C@@H]1CN(C)C(=O)C1CCC1	nt	nt	0.7	-1.2	0.2[16.7 µM]	-8.5
CC(=O)c1ccc(NC(=O)NC2CCCCCCC2)cc1	?	73.9	3.2	1.3	-64.8	68.2*
CC1CCC(C(C)C)C(OC(=O)Cn2c(-c3ccc(F)cc3)[n+](C)c3ccccc32)C1 (stereo unspecified)	-5.3	-80.2	-0.9	11.4	65.5*	nt
Cc1cc2nc(-c3ccc(SCC(=O)N4CCc5ccccc54)nc3)[nH]c2cc1C	-4.9	20.9	-2.2	2.1	nt	75.4*
O=C(Nc1ccccc1F)NC1CC1	nt	15.2	2.0	-0.2	13.4	?
Cc1ccc(-c2ccc(C3[C@@H]4CN(Cc5cccc(F)c5)C[C@H]3N4)cc2)cc1 (stereo partly specified)	nt	nt	nt	-0.8	nt	nt
CS(=O)(=O)N1CC(=O)N2[C@H](C1)[C@@H](c1ccc(C#Cc3ccccc3)cc1)[C@@H]2CO	nt	nt	nt	-3.3	nt	nt
COc1ccc(N2Cc3ccc(OC)c(OC)c3C2=O)cc1	-1.3	86.4*	-6.5	-1.8	-48.9	38.2
C[C@H]1CN([C@@H](C)CO)C(=O)c2cccc(NS(C)(=O)=O)c2O[C@@H]1CN(C)Cc1ccc(-c2ccccc2)cc1	nt	nt	111.2*	-1.6	12.2[16.7 µM]	-17.9
Cn1c(-c2ccccc2)c[n+]2c1-c1ccccc1C2	7.5	-6.8	nt	2.3	56.7*	nt
COc1cccc(-c2ccc([C@H]3[C@@H](CO)N(C(C)=O)C34CN(C(C)=O)C4)cc2)c1	nt	nt	nt	0.1	nt	nt
CC(C)(CO)NC(=O)c1ccc2nc(Cc3cccc(Cl)c3)oc2c1	0.7	nt	-0.5	2.3	2.9	42.7*
C[C@@H]1CN([C@@H](C)CO)C(=O)c2cc(NC(=O)CCC(F)(F)F)ccc2O[C@@H]1CN(C)C	nt	nt	-1.0	-0.9	nt	0.8
C[C@H](NC(=O)C[C@@H]1C[C@@H]2c3cc(NC(=O)Nc4ccc(C(F)(F)F)cc4)ccc3O[C@@H]2[C@@H](CO)O1)c1ccccc1	nt	nt	0.5	0.5	81.4*[16.7 µM]	-5.6
COc1cccc(C(=O)Nc2ccc(NC(=O)C3CC3)cn2)c1	23.8	101.5*	2.4	nt	-113.1	nt
O=C(Nc1ccc(Oc2ccccc2)cc1)c1csc([C@H]2C[C@H](O)[C@@H](CO)O2)n1	-7.9	nt	-0.3	-4.3	67.7*	-8.3
CC(C)Cc1cc(C(=O)Nc2cccc(O)c2)no1	18.3	7.8	nt	nt	-56.0	-27.2
O=C(Nc1cccc(Cl)c1)c1csc([C@@H]2C[C@H](O)[C@@H](CO)O2)n1	6.1	nt	-1.1	2.1	-7.1	20.1
Cc1nc(-c2ccc(Cl)cc2)sc1C1(C)CC(c2cccc(F)c2)=NO1 (stereo unspecified)	7.1	48.1	0.6	-2.5	0.9	46.3*
CCCN1C[C@H](C)[C@H](OC)CN(C)C(=O)c2cc(NC(=O)c3cccc(OC)c3)ccc2OC[C@@H]1C	nt	nt	nt	nt	nt	-2.5
CC(NCCCOc1cccc2ccccc12)c1ccccc1 (stereo unspecified)	-1.8	nt	7.6	0.3	74.9*	-8.6
COCCNC(=S)N/N=C/c1ccccc1C(=O)O	-1.4	-7.7	2.3	nt	5.5	-6.0
COc1ccc(NC(=O)Nc2ccc3c(c2)C(=O)N([C@H](C)CO)C[C@H](C)[C@H](CN(C)Cc2ccccc2)OCCCC[C@H](C)O3)cc1	nt	nt	1.4	-1.4	73.9*[16.7 µM]	5.3
SMILES	Wnt act	MITF act	Cneo AK release	ERAP1 inh	HIV Env fusion	esBAF inh
Cc1ccc(S(=O)(=O)N(C)C[C@@H]2Oc3cc(C#Cc4ccncc4)ccc3S(=O)(=O)N([C@@H](C)CO)C[C@@H]2C)cc1	nt	nt	-2.0	-1.1	nt	3.3
O=C(CCN1CCCCC1)NCC[C@H]1CC[C@H](NC(=O)C2CC2)[C@H](CO)O1	nt	nt	0.1	-0.5	10.0[16.7 µM]	-1.9
C[C@@H]1CN([C@@H](C)CO)C(=O)c2cc(Br)cnc2O[C@@H]1CN(C)C(=O)C1CCOCC1	nt	nt	-0.7	-2.9	18.2[16.7 µM]	-6.6
CCC(=O)Nc1ccc2c(c1)C(=O)N(C)C[C@H](OC)[C@H](C)CN(C(=O)c1ccncc1)[C@@H](C)CO2	nt	nt	-1.5	3.0	-0.2[16.7 µM]	-1.4
CC(C)S(=O)(=O)c1ccc(C(=O)Nc2ccc(F)cc2F)cn1	-1.8	9.2	nt	3.6	-8.5	nt
C[C@@H]1CN([C@@H](C)CO)C(=O)c2cc(NC(=O)C3CCCCC3)ccc2O[C@@H]1CN(C)C(=O)Nc1ccccc1	nt	nt	0.1	3.3	nt	-5.8
O=C(NCC1CCCO1)c1cc(-c2ccc(F)cc2)no1 (stereo unspecified)	38.8*	11.7	10.8	0.8	-59.4	26.9
CO[C@@H]1CN(C)C(=O)c2ccc(NC(=O)C3CC3)cc2OC[C@@H](C)N(Cc2cccnc2)C[C@H]1C	nt	nt	-6.0	-0.1	nt	-0.3
COc1ccc(-c2nc(Cc3ccc(Cl)cc3)no2)cc1OC	nt	1.2	5.1	nt	nt	nt
S=C(Nc1cccc(Cl)c1)Nc1ccccc1Oc1ccccc1	-1.4	-0.9	-2.4	nt	nt	-8.2
COc1ccc(CCN2C(=S)N(C)C(=O)C2CC(=O)Nc2ccc(OC)cc2)cc1 (stereo unspecified)	-5.6	18.3	-3.3	-2.7	5.5	-2.2
C[C@H](CO)N1C[C@H](C)[C@@H](CN(C)C(=O)Nc2ccccc2)Oc2ccc(NC(=O)Nc3cccc4ccccc34)cc2C1=O	nt	nt	0.1	-14.4	nt	2.4
CCN1CCCC1CNC(=O)c1cc(COc2ccc(C)c(C)c2)on1 (stereo unspecified)	6.9	79.0	0.5	-2.7	-28.2	45.0*
C[C@@H]1CN([C@H](C)CO)C(=O)Cc2cc(NC(=O)CCCCCC(=O)Nc3ccccc3N)ccc2O[C@H]1CN(C)Cc1ccc2c(c1)OCO2	nt	nt	91.7*	1.8	9.5[16.7 µM]	-1.8
Clc1ccc(OCCCc2nc(-c3ccncc3)no2)c(Cl)c1	-4.3	9.3	-4.4	nt	-19.8	-4.0
c1ccc(C2=NCCCO2)cc1	-2.6	nt	11.8	1.8	-7.5	-7.0
CCOC(=O)/C(C#N)=C/c1cc(C)n(-c2ccc(C)cc2)c1C	nt	93.0*	-13.7	3.4	nt	16.5
CN(C)C(=O)c1cccc(-c2ccc([C@@H]3[C@H](CO)N4CCCCN(C(=O)C5CCC5)C[C@@H]34)cc2)c1	nt	nt	0.0	-1.6	nt	nt
Cc1cc(NS(=O)(=O)c2ccc(NC(=O)Nc3ccc4c(c3)OCO4)cc2)no1	nt	27.6	nt	nt	-67.3	41.9*
